The target of experiment [1] is ATP-dependent Clp protease ATP-binding subunit ClpC1 (Mycobacterium tuberculosis) (UniProt P9WPC9). The experiment in a line: Induction of Mycobacterium tuberculosis H37Rv CIpc1 ATPase activity expressed in Escherichia coli BL21 (DE3) cells at 10 uM incubated for 1 hr by Biomol Green Reagent based assay. Put shortly:
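His-tagged ClpC1, cloned from H37Rv DNA into pET28c and purified by Ni-NTA. Assay in 100 mM Tris, 200 mM KCl, 8 mM MgCl2, pH 7.5, with 1 μM ClpC1 and 100 μM ATP. Compound in DMSO at 0.1, 1.0 and 10 μM final. Incubated 1 h at 37 °C. Released phosphate detected with BIOMOL Green at OD620. Three independent experiments.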

The next experiment relates to Micrococcus luteus. The experiment is described as follows: Antibacterial activity against Micrococcus luteus NRRL B-1018 assessed as inhibition of bacterial growth incubated for 16 hrs by broth micro dilution analysis. The experiment is classed as functional. The essentials: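 Broth microdilution in LB, triplicate. Overnight culture diluted 5000-fold; 100 μL added to 100 μL LB holding 2-fold serial dilutions, final 128 to 0.5 μg/mL. Rifampicin control. Static incubation at 37 °C for 16 h. MIC taken as the lowest concentration with no visible growth.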

Experiment [2] has as its system Mycobacterium tuberculosis. The experiment in a line: Induction of Mycobacterium tuberculosis CIpc1/P1/P2 proteolytic activity at 0.1 to 10 uM incubated upto 45 mins by FITC-casein fluorescence based assay. To be noted: dose 0.1-10 µM. Put shortly: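 FITC-casein 0.3 μM degraded by 1 μM ClpC1 with 2 μM ClpP1/P2 and 2 mM ATP. Buffer 100 mM Tris, 200 mM KCl, 8 mM MgCl2, pH 7.5. Compound in DMSO at 0.1, 1.0 and 10 μM. Change in fluorescence tracked relative to initial, which was set to 100. Triplicate.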

Experiment [3] relates to Mycolicibacterium smegmatis. The experiment is described as follows: Antibacterial activity against Mycobacterium smegmatis mc2 155 assessed as bacterial growth inhibition incubated for 48 hrs Alamar blue staining based assay. The experiment is classed as functional. Put shortly:
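Culture grown 48 h at 37 °C, shaken in 7H9 with 0.2% glucose, 0.2% glycerol and 0.05% tyloxapol, then diluted to OD600 0.005. Added 1:1 to 2-fold serial dilutions, final 128 to 0.5 μg/mL. Rifampicin control. Static 48 h at 37 °C, then Alamar Blue for 24 h more. Wells staying blue by eye counted as inhibitory.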
For orientation: Alamar Blue is a resazurin reagent that responds to reducing activity.

In experiment [4] the test system is Mycobacterium tuberculosis. The experiment in a line: Antimycobacterial activity against Mycobacterium tuberculosis H37Rv assessed as bacterial growth inhibition incubated for 6 days by Alamar blue staining based assay. The class given is functional. To be noted: 144 h, time 6 day. The essentials: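 Strains passaged at 37 °C in 7H9 with OADC, 0.2% glycerol and 0.02% tyloxapol to OD600 0.5–0.7, then diluted to OD600 0.005. Final test range 5 to 0.009 μg/mL. Rifampicin control. Incubated 6 days at 37 °C with 5% CO2. Tween 80 and Alamar Blue then added for 24 h. Absorbance read at 570 nm, normalized to 600 nm.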

The structures appear in SMILES notation. ≈ marks a conversion by molar mass, not a printed value. Calls of active or inactive are those of the source.

Sequence of ATP-dependent Clp protease ATP-binding subunit ClpC1 (Mycobacterium tuberculosis) (P9WPC9 whole entry): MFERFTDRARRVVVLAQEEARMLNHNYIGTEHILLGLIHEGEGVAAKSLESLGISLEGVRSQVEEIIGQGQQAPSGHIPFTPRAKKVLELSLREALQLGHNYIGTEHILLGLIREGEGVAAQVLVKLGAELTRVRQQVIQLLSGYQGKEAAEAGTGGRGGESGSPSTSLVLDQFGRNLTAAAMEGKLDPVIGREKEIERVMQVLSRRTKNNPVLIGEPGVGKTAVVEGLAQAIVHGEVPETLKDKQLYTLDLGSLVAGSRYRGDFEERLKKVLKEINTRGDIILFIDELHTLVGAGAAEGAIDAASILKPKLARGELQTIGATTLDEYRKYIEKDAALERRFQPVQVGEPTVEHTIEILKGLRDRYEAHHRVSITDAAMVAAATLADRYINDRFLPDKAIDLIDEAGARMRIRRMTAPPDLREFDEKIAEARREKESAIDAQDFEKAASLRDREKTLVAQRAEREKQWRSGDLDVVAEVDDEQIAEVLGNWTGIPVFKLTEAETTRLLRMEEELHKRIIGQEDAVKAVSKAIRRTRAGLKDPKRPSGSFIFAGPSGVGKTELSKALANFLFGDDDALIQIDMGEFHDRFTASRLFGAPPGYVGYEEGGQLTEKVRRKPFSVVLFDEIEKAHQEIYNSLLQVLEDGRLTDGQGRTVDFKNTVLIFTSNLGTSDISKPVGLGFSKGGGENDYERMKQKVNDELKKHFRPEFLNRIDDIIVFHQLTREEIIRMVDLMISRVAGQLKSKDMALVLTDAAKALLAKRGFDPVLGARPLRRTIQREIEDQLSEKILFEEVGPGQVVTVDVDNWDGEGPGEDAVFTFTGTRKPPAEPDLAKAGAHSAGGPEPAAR

For `C=CC(C)(C)n1cc(C(O)C2NC(=O)[C@H](C(C)C)NC(=O)[C@H](CC(C)C)N(C)C(=O)[C@H](C(C)C)NC(=O)C(C(OC)c3ccccc3)NC(=O)[C@H](C(C)C)NC(=O)C(CC(C)CO)N(C)C2=O)c2ccccc21` (stereo not given in full), the outcome in experiment [1] and in experiment [2] was Active. In addition, the minimal inhibitory concentration (MIC) (usually the smallest concentration in the dilution series that meets the test's criterion for growth inhibition) in the experiment with Micrococcus luteus amounted to 8 mg/L (≈ 7.88 µM); in experiment [3], 16 mg/L (≈ 15.8 µM); in experiment [4], 0.16 mg/L (≈ 0.158 µM).

Source of the values: ChEMBL document CHEMBL5214894, “Biosynthetic Interrogation of Soil Metagenomes Reveals Metamarin, an Uncommon Cyclomarin Congener with Activity against Mycobacterium tuberculosis” (J Nat Prod, 2021).
